Source: PubChem BioAssay
This is a sample that favours compounds with a hit; in the whole collection about 4.4% have one here.
HSF-1 act: HSF-1 activators, primary screen, NIH3T3-HGL cells, MG132 stress, luminescence, single point; NIH3T3-HGL HSF-1 luciferase reporter, 8 h; 100% = twice DMSO control signal; activation, % at 9 µM; 300,000 compounds, 1.7% hits; AID 504408, 2011;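 active = mean replicate activation of at least 50% with a set share of replicates each reaching 50%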;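 also: 0% = median of the neutral control wells and 100% = twice that signal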
HIF act: HIF pathway transcriptional activators, primary screen, cell-based, U2OS HRE-luciferase, luminescence; AID 1910, 2009; activation, % at 7.5 µM (by protocol); 300,000 compounds, 0.32% hits; U2OS HRE-luciferase reporter; normalized: DMSO 0%, desferrioxamine 100%;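 active = mean activation of at least 10% of the iron chelator positive control signal, with at least half of replicates also reaching 10%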
Calb FLC: C. albicans growth inhibition with fluconazole, primary screen, CaCi-2 strain, Alamar Blue fluorescence; C. albicans CaCi-2 + fluconazole, 48 h; growth inhibition, % (no concentration beside the values); 300,000 compounds, 0.57% hits; AID 1979, 2009;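 active = growth inhibition above about 58% in most replicates, limit read from the data, passing the limit was not always enough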;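 also: all wells also contain fluconazole at 8 µg/ml as a sub-toxic cotreatment; 0% = median of DMSO wells and 100% = median of geldanamycin control wells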
HSF1 inhib: HSF1 inhibitors in luciferase reporter cells, primary screen, cell-based, NIH3T3, luminescence; NIH3T3-HGL HSE-luciferase, MG132-induced, luminescence 8 h; stronger effect = lower value; activity change, negative = inhibition, % at 7.5 µM (by protocol); 300,000 compounds, 0.77% hits;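 active = more than half of replicate wells show activity change below -50%, luminescence cut by over half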;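 also: luciferase reports HSF-1 transcriptional activity via heat shock element; 0% = median of DMSO wells and -100% = zero luminescence signal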
T cruzi repl: inhibitors of intracellular T. cruzi growth, primary screen, luminescence, NIH3T3 host cells; inhibition, % (test concentration not listed); AID 1885, 2009; T. cruzi beta-gal in NIH3T3, 90 h; 300,000 compounds, 1.4% hits;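 active = mean inhibition across valid replicates above about 55%, limit read from the data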;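 also: signal also drops with host cell toxicity which is not excluded here; 0% = plate median of DMSO wells and 100% = zero luminescence signal; higher percent means less beta-gal luminescence so fewer parasites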
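assay system = mouse NIH/3T3 fibroblasts infected with β-gal-expressing T. cruzi Tulahuen C4 | input = 5,000 NIH/3T3 host cells per well | buffer or medium = DMEM plus 2% FBS | timing = 3 h host attachment, then at least 90 h co-culture | measured by = GalScreen luminescence, 60 min | evaluation = luminescence reflecting intracellular parasite burden, expressed as percent inhibition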
The depositor's hits bear a star; ? = inconclusive; / = no result shown.

SMILES	HSF-1 act	HIF act	Calb FLC	HSF1 inhib	T cruzi repl
COc1ccc(-n2c(=S)[nH]c3cc(C(=O)NC4CCCCC4)ccc3c2=O)c(OC)c1	60*	-1	2	28	-4
CCOC(=O)c1c(S(=O)(=O)N2CCN(C)CC2)c(C)n(C)c1C	1	-1	4	-6	-7
O=C(N/N=C/c1ccc(-c2ccc([N+](=O)[O-])cc2)o1)C(O)c1ccccc1 (stereo unspecified)	-5	0	-8	2	3
COC(=O)c1sc(NC(=O)c2c(-c3ccccc3)noc2C)nc1C	-3	-1	9	-5	-3
CS(=O)(=O)c1nc(-c2ccccc2)cc(C(F)(F)F)n1	-98	-4	62	-98*	65*
Cc1ccc(S(=O)(=O)N2CCN(C(=O)c3cccc(F)c3)CC2)cc1	-63	1	-6	-54*	-5
CN(C)/C(=N\S(=O)(=O)c1ccccc1)c1ccccc1	-19	0	-5	-5	-14
CCN=C1S/C(=C\c2ccc(-c3cccc(C(=O)O)c3)o2)C(=O)N1CC	-57	2	3	-52*	-38
CCC(=O)N(C(=O)CC)N1CCN(c2ccncc2S(=O)(=O)N2CCCCC2)CC1	-19	-1	-1	-3	17
COC(=O)c1ccc(CSc2nc3ccccc3c(=O)n2C)o1	-14	0	7	7	0
CN1CCN(NC(=O)c2ccc(COc3ccccc3Br)o2)CC1	-6	0	-7	-12	?
CC(N1CCOC1=O)S(=O)(=O)c1ccccc1 (stereo unspecified)	-81	-2	-13	-76*	7
Cn1c(CNC(=O)C(Cc2ccccc2)NC(=O)c2cccc(F)c2)cc(=O)n(C)c1=O (stereo unspecified)	-11	0	/	-11	2
COc1cc2c(cc1OC)CN(c1nc(CN3CCCC3)nc3sc(C)c(C)c13)CC2	18	0	-8	2	69*
Cc1ccc(Oc2ccc(Cl)cc2NC(=O)c2ccc(F)cc2F)cc1	-3	0	-8	-2	15
COc1ccc(-c2oc3ccccc3c(=O)c2OC(C)=O)cc1	21	5	45	-11	23
CCC1(C)N=C(N)Nc2nc3cc(C)c(C)cc3n21 (stereo unspecified)	71*	-15	/	24	28
O=C1CN(c2nc(-c3cccnc3)nc3scc(-c4ccccc4)c23)CCN1	35	3	28	10	63*
O=C(c1ccc(N2CCCCS2(=O)=O)cc1)N1CCN(c2ccccc2F)CC1	30	1	-7	-8	1
CCc1nc(Nc2ccccc2OC)c2oc3ccccc3c2n1	20	0	0	2	14
O=C(Nc1cc(Cl)ccc1N1CCOCC1)c1ccc(N2CCCCC2)c([N+](=O)[O-])c1	4	0	2	-1	22
COc1ccc(-c2noc(CN(C)C(=O)c3ccoc3C)n2)cc1OC	11	1	0	-1	1
Cc1cc2ccccn2c1C(=O)c1cc([N+](=O)[O-])cc([N+](=O)[O-])c1	11	0	42	7	65*
CCc1ccc(/C(C)=N/NC(=O)c2ccccn2)cc1	-9	0	-11	-1	11
COc1cc(OC)cc(-c2cc3nc(C)c(CCC(=O)NC(C)CCc4ccco4)c(C)n3n2)c1 (stereo unspecified)	-29	-3	8	-14	65*
SMILES	HSF-1 act	HIF act	Calb FLC	HSF1 inhib	T cruzi repl
CCOC(=O)/C=C/c1ccccc1S(=O)(=O)NC(C)(C)C	-7	0	-1	-7	-18
O=C(N/N=C/c1ccc2c(c1)OCO2)c1ccc2c(c1)OCCO2	-60	2	-6	-55*	-13
O=C(Nc1ccc(NC(=O)c2ccc(Cl)cc2Cl)cc1)c1ccc2c(c1)OCO2	4	0	2	-10	-6
COc1cccc(C(=O)Oc2ccccc2/C=C\C(=O)c2cc3ccccc3o2)c1	131*	3	-1	129	16
C=CCSc1nc2ccccc2n1C(=O)/C=C/c1cc(OC)c(OC)c(OC)c1	-63	0	-31	-64*	-3
Brc1ccc(CSc2nnc(-c3ccco3)o2)cc1	56*	3	-12	36	-13
O=C(NC1CCN(S(=O)(=O)c2ccccc2)CC1)C1CCCCC1	-14	0	-6	-8	-8
COc1ccc(-c2nn(-c3ccccc3)cc2CO)cc1	24	2	3	10	-1
Nn1c(-c2cccc(Br)c2)n[nH]c1=S	-64	0	-16	-54*	-1
O=C(Nc1cccc(Cl)c1)NC1CCS(=O)(=O)C1 (stereo unspecified)	8	0	4	-5	0
CC(C)OC(=O)CCCCCN1C(=O)CSC1=S	2	0	1	8	56*
CC(=O)OCn1ncc(N2CCOCC2)c(Br)c1=O	0	0	-4	-11	2
COc1cc(Br)cc2cc(C(=O)OC3CCN(C)CC3)c(=O)oc12	-20	0	-27	0	21
CCCOc1ccc(/C=C/c2[nH]c(=O)[nH]c(=O)c2[N+](=O)[O-])cc1OCC	5	0	-3	3	-4
O=C(Nc1nc(-c2ccccc2)cs1)C1CCCCN1S(=O)(=O)c1ccc(Cl)cc1 (stereo unspecified)	13	0	-4	-7	78*
Cc1cccc(CN2CCNC2=O)c1	-77	0	0	-71*	-9
COc1cc(N=Nc2ccc3ccccc3c2)ccc1O	55*	2	25	30	-22
CCn1c2c(c(=N)c3c1CCC3)CCC2	7	0	-9	-7	-21
Cc1ccc(NC2(C(F)(F)F)N=C(c3ccccc3)NC2=O)nc1 (stereo unspecified)	18	0	5	1	6
Cc1ccc(CNC(=O)Cn2cnc3cc([N+](=O)[O-])ccc3c2=O)cc1	10	0	27	-5	50
O=C(COC(=O)C1CCC1)Nc1ccc(Oc2ccccc2)cc1	52*	-1	10	15	-2
Cc1ccc(C)c(Nc2c([N+](=O)[O-])cc(C(=O)N3CC(=O)Nc4ccccc43)cc2[N+](=O)[O-])c1	19	-1	15	9	66*
O=C(Cn1ccc([N+](=O)[O-])n1)Nc1ccccn1	0	0	5	-2	11
Cc1nn(Cc2ccc(Cl)cc2)c(C)c1NC(=O)c1cc(-c2ccc3c(c2)OCO3)on1	0	-1	-7	-6	56*
